This note sets out measurements from ChEMBL document CHEMBL1137637, “Quinuclidine derivatives as potential antiparasitics” (Antimicrob Agents Chemother, 2007).

In one assay the test system is Trypanosoma cruzi. The assay is described as follows: Antitrypanosomal activity against trypomastigotes of Trypanosoma cruzi Tulahuen C2C4 containing lacZ gene in rat L6 cells after 4 days by chlorophenol red-beta-D-galactopyranoside/Nonidet assay. It counts as functional, organism-based. As to conditions: Tulahuen C2C4, L6, 96 h. The procedure, abridged: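 L-6 rat myoblasts seeded at 2,000 cells/well in RPMI 1640 with 10% FBS and 2 mM L-glutamine. After 24 h, 5,000 T. cruzi Tulahuen C2C4 lacZ trypomastigotes added with serial drug dilution. Incubated at 37°C in 5% CO2 for 4 days. CPRG/Nonidet substrate added and colour read at 540 nm after 2–4 h. IC50 from sigmoidal curve. Duplicate determinations.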

Assay [1] deals with Leishmania amazonensis. In words: Inhibition of sterol biosynthesis in Leishmania mexicana amazonensis promastigotes assessed as reduction in endogenous 5-dehydro episterol level at 1 uM after 96 hrs by gas-liquid chromatography. Details: scale not given: the % may be the effect or the level left. It counts as functional. The procedure, abridged: (§1)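 L. mexicana promastigotes exposed to compound for 96 h. Total lipids extracted and neutral sterols separated from polar lipids by silicic acid column chromatography. Sterols analysed by TLC and by quantitative capillary gas-liquid chromatography with mass spectrometry. Composition expressed as mass % of free sterols, compared with untreated control.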

The subject of another assay is Leishmania donovani. The assay is described as follows: Antileishmanial activity against Leishmania donovani MHOM/ET/67/L82 axenic amastigotes after 72 hrs by resazurin assay. The class given is functional, organism-based. As to conditions: MHOM/ET/67/L82, 72 h. The procedure, abridged:
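L. donovani MHOM/ET/67/L82 amastigotes grown axenically at 37°C in synthetic minimal medium at pH 5.4 with 10% heat-inactivated FBS under 5% CO2. 1 × 10⁵ amastigotes per well with seven threefold dilutions, 30 to 0.041 μg/ml. After 72 h, resazurin added for 2–4 h more. Fluorescence read at ex 536/em 588 nm. IC50 taken from sigmoidal curve. Run in duplicate, with an independent repeat for actives.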
A general note: Resazurin is reduced to fluorescent resorufin, in cell work by metabolically active cells.

The test system of assay [2] is Leishmania amazonensis. The assay is described as follows: Inhibition of sterol biosynthesis in Leishmania mexicana amazonensis promastigotes assessed as reduction in endogenous episterol level at 3 uM after 96 hrs by gas-liquid chromatography. The class given is functional. Set-up: scale not given: the % may be the effect or the level left. In a few lines: as §1

The test system of assay [3] is Leishmania amazonensis. The assay is described as follows: Inhibition of sterol biosynthesis in Leishmania mexicana amazonensis promastigotes assessed as reduction in endogenous 5-dehydro episterol level at 3 uM after 96 hrs by gas-liquid chromatography. The class given is functional. Details: scale not given: the % may be the effect or the level left. The procedure, abridged: as §1

Assay [4] deals with Leishmania amazonensis. The assay is described as follows: Inhibition of sterol biosynthesis in Leishmania mexicana amazonensis promastigotes assessed as reduction in endogenous cholesta-5,7,24-trien-3beta-ol level at 3 uM after 96 hrs by gas-liquid chromatography. It counts as functional. Details: scale not given: the % may be the effect or the level left. In a few lines: as §1

In assay [5] the target is T1, Farnesyltransferase, putative (Leishmania major, UniProt Q4Q5W4).
T1 sequence (Q4Q5W4 whole entry): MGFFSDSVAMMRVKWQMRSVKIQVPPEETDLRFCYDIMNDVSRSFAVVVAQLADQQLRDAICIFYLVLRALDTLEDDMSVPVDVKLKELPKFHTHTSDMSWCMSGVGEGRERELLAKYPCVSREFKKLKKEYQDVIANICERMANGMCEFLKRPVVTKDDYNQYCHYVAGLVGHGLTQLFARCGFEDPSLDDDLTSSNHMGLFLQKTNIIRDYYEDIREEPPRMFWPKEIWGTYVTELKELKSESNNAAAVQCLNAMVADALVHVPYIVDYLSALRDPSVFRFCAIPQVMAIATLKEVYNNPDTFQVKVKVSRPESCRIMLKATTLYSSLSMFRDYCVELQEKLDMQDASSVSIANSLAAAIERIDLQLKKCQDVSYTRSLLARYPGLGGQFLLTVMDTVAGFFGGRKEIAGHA
The assay is described as follows: Inhibition of Leishmania major recombinant squalene synthase expressed in Escherichia coli by liquid scintillation counter. The procedure, abridged: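 Soluble E. coli extract expressing L. major SQS truncated by 16 N-terminal and 40 C-terminal residues. Buffer: 50 mM phosphate pH 7.4, 20 mM MgCl2, 5 mM CHAPS, 1% Tween 80, 10 mM DTT, BSA, 0.25 mM NADPH, and a glucose-6-phosphate/G6PDH regenerating system. Substrate 0.5 μM radiolabelled farnesyl pyrophosphate. Squalene band counted by scintillation. IC50 from hyperbolic plot of five concentrations in duplicate, usually run twice.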

Assay [6] relates to Leishmania amazonensis. In words: Inhibition of sterol biosynthesis in Leishmania mexicana amazonensis promastigotes assessed as reduction in endogenous cholesta-7,24-dien-3beta-ol level at 3 uM after 96 hrs by gas-liquid chromatography. The class given is functional. Set-up: scale not given: the % may be the effect or the level left. The procedure, abridged: as §1
A further assay relates to Plasmodium falciparum. In words: Antiplasmodial activity after 48 hrs against chloroquine and pyrimethamine-resistant Plasmodium falciparum K1 in human erythrocytes by [3H]hypoxanthine uptake. It counts as functional, organism-based. The procedure, abridged: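 P. falciparum K1 in human red cells in RPMI 1640 with 5% Albumax, exposed to serial drug dilutions. Incubated 48 h at 37°C under reduced oxygen, then 0.5 μCi [³H]hypoxanthine per well for 24 h more. Cells harvested onto glass-fibre filters and counted by scintillation. Result expressed as % of untreated control, with IC50 from sigmoidal curve. Duplicate, plus an independent repeat for actives.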

The test system of assay [7] is Leishmania amazonensis. In words: Inhibition of sterol biosynthesis in Leishmania mexicana amazonensis promastigotes assessed as reduction in exogenous cholesterol level at 10 uM after 96 hrs by gas-liquid chromatography. The class given is functional. Set-up: scale not given: the % may be the effect or the level left. In a few lines:
as §1

In assay [8] the test system is Leishmania amazonensis. The assay is described as follows: Inhibition of sterol biosynthesis in Leishmania mexicana amazonensis promastigotes assessed as reduction in endogenous cholesta-5,7,24-trien-3beta-ol level at 1 uM after 96 hrs by gas-liquid chromatography. It counts as functional. Set-up: scale not given: the % may be the effect or the level left. In a few lines: as §1

The subject of assay [9] is Leishmania amazonensis. In words: Inhibition of sterol biosynthesis in Leishmania mexicana amazonensis promastigotes assessed as reduction in exogenous cholesterol level at 1 uM after 96 hrs by gas-liquid chromatography. It counts as functional. Set-up: scale not given: the % may be the effect or the level left. The procedure, abridged: as §1
Assay [10] deals with Leishmania amazonensis. The assay is described as follows: Antileishmanial activity against Leishmania mexicana amazonensis promastigotes by trypan blue exclusion method. The class given is functional, organism-based. The procedure, abridged:
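L. mexicana amazonensis promastigotes cultured in liver infusion-tryptose medium with lactalbumin and 10% FCS at 26°C, unagitated. Cultures started at 2 × 10⁶ cells/ml and drug added at 0.5–1 × 10⁷ cells/ml. Density counted by electronic particle counter and hemocytometer. Viability by trypan blue exclusion. Triplicate growth experiments.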

The test system of assay [11] is Leishmania amazonensis. In words: Inhibition of sterol biosynthesis in Leishmania mexicana amazonensis promastigotes assessed as reduction in endogenous cholesta-7,24-dien-3beta-ol level at 1 uM after 96 hrs by gas-liquid chromatography. The class given is functional. Set-up: scale not given: the % may be the effect or the level left. In a few lines:
as §1

For assay [12], the system named is Leishmania amazonensis. The assay is described as follows: Inhibition of sterol biosynthesis in Leishmania mexicana amazonensis promastigotes assessed as reduction in endogenous episterol level at 1 uM after 96 hrs by gas-liquid chromatography. The class given is functional. Set-up: scale not given: the % may be the effect or the level left. In a few lines:
as §1

For assay [13], the system named is Leishmania amazonensis. In words: Inhibition of sterol biosynthesis in Leishmania mexicana amazonensis promastigotes assessed as reduction in exogenous cholesterol level at 3 uM after 96 hrs by gas-liquid chromatography. The class given is functional. Details: scale not given: the % may be the effect or the level left. The procedure, abridged:
as §1

The next assay concerns L6. The assay is described as follows: Cytotoxicity against rat L6 cells after 72 hrs by resazurin assay. The class given is cell-based. As to conditions: L6, 72 h. In a few lines: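 L-6 cells seeded at 4 × 10⁴ cells/ml in RPMI 1640 with 10% FBS and 2 mM L-glutamine. After 24 h, medium replaced with serial drug dilution and incubated for 72 h at 37°C in 5% CO2. Resazurin added for 2–4 h, fluorescence read at ex 536/em 588 nm. IC50 from sigmoidal curve. Duplicate, with an independent repeat for actives.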

For assay [14], the system named is Trypanosoma brucei rhodesiense. The assay is described as follows: Trypanocidal activity against Trypanosoma brucei rhodesiense STIB 900 bloodstream form after 72 hrs by resazurin assay. It counts as functional, organism-based. As to conditions: STIB 900, 72 h. In a few lines:
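T. b. rhodesiense STIB 900 bloodstream forms in MEM with 2-mercaptoethanol and 15% heat-inactivated horse serum, with serial drug dilutions. Incubated 72 h at 37°C in 5% CO2. Resazurin added for 2–4 h more, fluorescence read at ex 536/em 588 nm. IC50 from sigmoidal curve. Duplicate, with an independent repeat for actives.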

The target in assay [15] is T2, Farnesyltransferase, putative (Trypanosoma cruzi (strain CL Brener), UniProt Q4CXF7).
T2 sequence (Q4CXF7 whole entry): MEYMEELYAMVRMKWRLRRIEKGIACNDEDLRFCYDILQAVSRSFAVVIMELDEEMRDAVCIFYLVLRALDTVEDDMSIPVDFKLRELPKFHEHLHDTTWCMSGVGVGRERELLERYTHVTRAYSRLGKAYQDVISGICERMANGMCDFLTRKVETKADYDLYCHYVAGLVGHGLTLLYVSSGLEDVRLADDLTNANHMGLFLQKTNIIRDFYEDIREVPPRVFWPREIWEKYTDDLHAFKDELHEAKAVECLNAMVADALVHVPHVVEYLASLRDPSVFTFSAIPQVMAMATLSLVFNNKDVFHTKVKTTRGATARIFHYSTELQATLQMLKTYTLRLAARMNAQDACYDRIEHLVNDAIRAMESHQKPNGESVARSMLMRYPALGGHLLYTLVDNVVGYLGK
The assay is described as follows: Inhibition of Trypanosoma cruzi squalene synthase.

A short description of assay [16]: Inhibition of Leishmania mexicana squalene synthase.

Structures are written as SMILES. Values after ≈ are worked out from the molar mass of the structure shown.

The term IC50 denotes the concentration that gives 50% inhibition. Usually MIC stands for the lowest concentration found to suppress growth. For the compound `OC[C@H]1CC2CCN1C[C@@H]2C#Cc1ccc(-c2ccccc2)cc1` (stereo not given in full), the IC50 in the assay on Trypanosoma cruzi is 5800 nM; in the assay with Leishmania donovani it was 33700 nM; in [5] it was > 1000 nM; with Plasmodium falciparum it was 1400 nM; in the assay with L6, 11000 nM; in assay [14], 500 nM. The Activity is recorded as 49.3% in the assay with Leishmania amazonensis [1]; 6.6% with Leishmania amazonensis [2]; 36% with Leishmania amazonensis [3]; 32.7% in the assay with Leishmania amazonensis [4]; 10.7% with Leishmania amazonensis [6]; >99% with Leishmania amazonensis [7]. The Activity came out at 20.1% in the assay with Leishmania amazonensis [8]; 15.4% in the assay with Leishmania amazonensis [9]; 7.6% in the assay on Leishmania amazonensis [11]; 7.6% in the assay with Leishmania amazonensis [12]; 14% in the assay with Leishmania amazonensis [13]. This compound also showed a minimum inhibitory concentration (MIC) in the assay with Leishmania amazonensis [10] of 10 µM (≈ 3.17 µg/mL).

One may read the Ki as the dissociation constant of the complex between target and ligand, obtained from inhibition or displacement. `OC1(c2ccc(-c3ccccc3)cc2)CN2CCC1CC2` (stereo not given): the Activity is listed as 65.7% with Leishmania amazonensis [1]; 20.8% with Leishmania amazonensis [2]; 39.6% with Leishmania amazonensis [3]; 17.5% with Leishmania amazonensis [9]; 16.8% in the assay with Leishmania amazonensis [12]; 39.6% in the assay on Leishmania amazonensis [13]. In addition, the Ki in [15] stood at 62 nM; in assay [16], 12 nM. Further, the IC50 in [5] came out at 13 nM.

For the compound `OC[C@@H]1CC2CCN1C[C@@H]2C#Cc1ccc(-c2ccccc2)cc1` (stereo not given in full), the IC50 in the assay on Trypanosoma cruzi is 5600 nM; with Leishmania donovani it was 18500 nM; in assay [5], > 1000 nM; in the assay on Plasmodium falciparum, 600 nM; in the assay on L6, 10700 nM; in [14] it was 1200 nM. Besides, the Activity with Leishmania amazonensis [1] is recorded as 36.4%; in the assay with Leishmania amazonensis [2] it was 9.3%; in the assay on Leishmania amazonensis [3], 33.7%; with Leishmania amazonensis [4] it was 24.8%; with Leishmania amazonensis [6] it was 7%; in the assay with Leishmania amazonensis [7] it was >99%. Besides, the Activity in the assay on Leishmania amazonensis [8] is 41.7%; in the assay with Leishmania amazonensis [9], 10.3%; in the assay on Leishmania amazonensis [11] it was 7.2%; with Leishmania amazonensis [12], 4.4%; in the assay with Leishmania amazonensis [13], 25.2%. This compound also returned a minimal inhibitory concentration (MIC) in the assay with Leishmania amazonensis [10] of 3 µM (≈ 0.952 µg/mL).
